# Measurements published in ChEMBL document CHEMBL4382230, “Structure-activity relationships, biological evaluation and structural studies of novel pyrrolonaphthoxazepines as antitumor agents” (Eur J Med Chem, 2019).
# Active and inactive are the calls of the source. The calls are words filed in the database; no cut-off is given here.
# Experiments:
# B16-F1 = assay: Cytotoxicity against mouse B16-F1 cells assessed as reduction in cell survival at 0.1 to 10 uM after 18 hrs by MTT assay; type: functional, cell-based
# How it was run: (§1)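 Seeded at 2,500 cells/well in medium with 10% serum. After adhesion, exposed to 0.1, 1 and 10 μM in medium with 5% serum for 18 h. Medium then replaced with fresh medium containing 1.2 mM MTT for 4 h; formazan dissolved in DMSO, absorbance at 540 nm. Results given as % of basal response.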
# A2780 = assay: Cytotoxicity against human A2780 cells after 48 hrs by MTT assay; type: functional, cell-based; conditions: A2780, 48 h
# How it was run: (§2)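 Cells seeded at 12,000 to 17,000 per well depending on line, incubated overnight, then given serial dilutions of ligand for 48 h. MTT at 2.5 mg/mL added for 4 h at 37 °C, formazan solubilized overnight (10% SDS, 45% dimethylformamide, pH 5.5), absorbance read at 595/690 nm. IC50 from log-dose response curves; mean ± SE of three independent assays.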
# SCC-4 = assay: Induction of apoptosis in human SCC4 cells at 500 nM after 48 hrs by Annexin V/propidium iodide staining-based flow cytometric analysis relative to control; type: functional
# How it was run: (§3)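 Seeding density: NCI-H929 and Ca9.22 at 30×10^4 cells/mL, SCC4 at 15×10^4 cells/mL. Cells exposed 48 h to compound (500 nM; 50 μM in SCC4 for one compound) or vehicle (1% EtOH v/v). Annexin V/PI staining, flow cytometry, 10,000 cells gated on vehicle-treated cells. Three independent experiments, mean ± S.E.M, T-test.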
# Ca9-22 = assay: Cytotoxicity against human Ca9-22 cells after 24 hrs by MTT assay; type: functional, cell-based; conditions: Ca9-22, 24 h
# NCI-H929 [1] = assay: Cytotoxicity against human NCI-H929 cells after 48 hrs by MTT assay; type: functional, cell-based; conditions: NCI-H929, 48 h
# How it was run: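 Cells (NCI-H929 in RPMI-1640 GlutaMAX; SCC4 in DMEM GlutaMAX; 10% FBS, 37 °C, 5% CO2) treated with increasing concentrations for 48 h. IC50 is the mean of three independent experiments.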
# [2] = Apparent solubility of compound in sodium phosphate buffer at 15 uM after 20 mins; type: physicochemical
# GISTT1 = assay: Cytotoxicity against human GISTT1 cells assessed as reduction in cell viability at 1 uM after 48 hrs by alamar blue assay; type: functional, cell-based
# How it was run: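 GIST-T1 seeded at 4000 cells/well, exposed to 1 or 10 μM for 48 h; viability read by AlamarBlue.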
# [3] = Solubility of compound in pH 7.4 aqueous solution after 12 hrs by HPLC analysis; type: physicochemical
# How it was run: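 Water solubility at pH 7.4 measured by HPLC analysis.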
# HL-60 = assay: Cell cycle arrest in human HL60 cells assessed as accumulation of cells at G2/M phase at 10 uM after 24 hrs by propidium iodide staining-based flow cytometric analysis; type: functional
# How it was run: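 HL-60 exposed to 10 μM for 24 h, vehicle 0.1% DMSO. Cells plated at 2×10^5 cells/mL, stained in PBS with 0.1% sodium citrate, 0.1% NP40 and propidium iodide for 30 min at room temperature in the dark. DNA content by flow cytometry; G2/M fraction reported.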
# A549 = assay: Cytotoxicity against human A549 cells assessed as reduction in cell survival at 0.1 to 10 uM after 18 hrs by MTT assay; type: functional, cell-based; how it was run: as §1
# NIH3T3 = assay: Cytotoxicity against mouse NIH/3T3 cells after 48 hrs by MTT assay; type: cell-based; conditions: NIH3T3, 48 h; how it was run: as §2
# NB-4 = assay: Induction of differentiation in human NB4 cells at 500 nM after 24 hrs in presence of ATRA by CD11c staining-based flow cytometric analysis; type: functional, cell-based
# How it was run: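 NB4 exposed to 0.5 μM compound together with 1 μM ATRA for 24 h. Cells stained with PE-conjugated CD11c (mouse IgG1-PE control) for 1 h at 4 °C in the dark, washed, resuspended in PBS with propidium iodide (0.25 μg/mL), then analysed by flow cytometry. Biological triplicates, mean ± S.E.M.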
# PC-9 [4] = assay: Induction of apoptosis in human PC9 cells assessed as reduction in cyclin D1 expression at 10 uM after 18 hrs by Western blot analysis; type: functional, cell-based
# How it was run: (§4)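 PC9 and HCC827 maintained in DMEM with 10% FBS, then exposed to 10 μM compound for 18 h in 5% serum. Caspase 3 activation and cell cycle proteins examined by western blot.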
# Tubulin (Homo sapiens) = Tubulin (Homo sapiens) (UniProt P68371+Q9H4B7+P0DPH7+P68366+Q13509+Q71U36+P04350+Q3ZCM7+P07437+P68363+Q9BQE3+Q6PEY2+Q13885+Q9BVA1+Q9BUF5); assay: Binding affinity to tubulin (unknown origin) by analytical ultracentrifugation
# NCI-H929 [5] = assay: Induction of apoptosis in human NCI-H929 cells at 500 nM after 48 hrs by Annexin V/propidium iodide staining-based flow cytometric analysis relative to control; type: functional; how it was run: as §3
# PC-9 [6] = assay: Induction of apoptosis in human PC9 cells assessed as increase in p21 expression at 10 uM after 18 hrs by Western blot analysis; type: functional, cell-based; how it was run: as §4
# B16-F10 = assay: Cytotoxicity against mouse B16F10 cells assessed as reduction in cell survival at 0.1 to 10 uM after 18 hrs by MTT assay; type: functional, cell-based; how it was run: as §1
# HCC827 = assay: Cytotoxicity against human HCC827 cells assessed as reduction in cell survival at 0.1 to 10 uM after 50 to 60 hrs by MTT assay; type: functional, cell-based
smiles,measurement,setting,value
CC(=O)OC1=C(c2cccc3ncccc23)Oc2cc3ccccc3cc2-n2cccc21,Activity,B16-F1,Active
same,IC50,A2780,80 nM
same,Activity,SCC-4,>40%
same,IC50,Ca9-22,31600 nM
same,IC50,NCI-H929 [1],363 nM
same,"solubility at 20 min, 15 µM",[2],0.17 µM
same,Activity,GISTT1,Active
same,solubility at 12 h,[3],458 µM
same,Activity,HL-60,Active
same,Activity,A549,Active
same,IC50,NIH3T3,42 nM
same,Activity,NB-4,Active
same,Activity,PC-9 [4],Active
same,Kb,Tubulin (Homo sapiens),7 ×10⁷ /M
same,Activity,NCI-H929 [5],>40%
same,Activity,PC-9 [6],Active
same,Activity,B16-F10,Active
same,Activity,HCC827,inactive
